≈ marks a conversion by molar mass, not a printed value.
What was measured:
[1] = Volume of distribution at steady state in Wistar rat at 1 mg/kg, iv by UPLC-MS/MS analysis; type: ADME, organism-based; parameters: dose 1 mg/kg, route intravenous; details: in vivo, read-out: Vdss
Summary of the method: (§1)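 Wistar rats dosed 1 mg/kg iv or 10 mg/kg po. Blood drawn from the retro-orbital plexus at set time points. Plasma separated by centrifugation (3000 rpm, 10 min, 4 °C) and stored at −20 °C until analysis. Values are mean of n = 2.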

[2] = Half life in Wistar rat at 1 mg/kg, iv by UPLC-MS/MS analysis; type: ADME, organism-based; parameters: dose 1 mg/kg, route intravenous; details: in vivo
Summary of the method: (§2)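 Male Wistar rats received 1 mg/kg iv or 10 mg/kg po. Blood was drawn from the retro-orbital plexus at set time points and centrifuged (3000 rpm, 10 min, 4 °C). Plasma was stored at −20 °C and prepared by protein precipitation for analysis. Oral exposure was measured over 0–6 h. Values are mean ± SD, n = 2.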

[3] = (§3) Bioavailability in Wistar rat at 10 mg/kg, po and at 1 mg/kg, iv measured up to 6 hrs; type: ADME, organism-based; details: Wistar, in vivo; summary of the method: as §2
[4] = (§4) AUC (0 to 6 hrs) in Wistar rat at 10 mg/kg, po by UPLC-MS/MS analysis; type: ADME, organism-based, Plasma; parameters: time < 6 hr, dose 10 mg/kg, route oral; details: Wistar, plasma; summary of the method: as §2
[5] = Cmax in Wistar rat at 10 mg/kg, po by UPLC-MS/MS analysis; type: ADME, organism-based; parameters: dose 10 mg/kg, route oral; details: in vivo; summary of the method: as §2
[6] = Clearance in Wistar rat at 1 mg/kg, iv by UPLC-MS/MS analysis; type: ADME, organism-based; parameters: dose 1 mg/kg, route intravenous; details: in vivo; summary of the method: as §2
[7] = Tmax in Wistar rat at 10 mg/kg, po by UPLC-MS/MS analysis; type: ADME, organism-based; parameters: dose 10 mg/kg, route oral; details: in vivo; summary of the method: as §1
[8] = Solubility of the compound at pH 7.4; type: physicochemical; details: buffer
[9] = system: Rattus norvegicus; assay: as §3; type: ADME, organism-based; details: in vivo, 6 h; summary of the method: as §2
[10] = system: Rattus norvegicus; assay: as §4; type: ADME, organism-based, Plasma; parameters: time < 6 hr, dose 10 mg/kg, route oral; details: in vivo, 6 h; summary of the method: as §2
[11] = Solubility of the compound at pH 1.0; type: physicochemical; details: buffer
[12] = Metabolic stability in human liver microsomes assessed as metabolic rate at 5 uM after 30 mins by UPLC-MS/MS analysis; type: ADME, Microsome; details: read-out: Activity
Summary of the method: (§5)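 Test compound at 5 μM incubated 30 min at 37 °C with liver microsomes (1 mg/mL protein), with and without NADPH. Parent compound quantified by UPLC-MS/MS. Metabolic rate taken from parent peak area with NADPH versus without.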

[13] = Metabolic stability in rat liver microsomes assessed as metabolic rate at 5 uM after 30 mins by UPLC-MS/MS analysis; type: ADME, Microsome; details: read-out: Activity; summary of the method: as §5

Row | Vd [1] | half-life [2] | bioavailability [3] | AUC(0-t) at 6 h [4] | Cmax [5] | clearance [6] | Tmax [7] | solubility [8] | F [9] | AUC [10] | solubility [11] | metabolised at 0.5 h, 5 µM [12] | metabolised at 0.5 h, 5 µM [13] | SMILES
1 | 13.7 L/kg | 2.3 h | 16% | 0.48 µM·h | 200 nM | 102 mL/min/kg | 0.3 h |  |  |  |  |  |  | [O-][n+]1ccc2c(-c3ccc(F)cc3F)cc(C3CCNCC3)nc2c1-c1c(Cl)cccc1Cl
2 | 10.3 L/kg | 4.6 h | < 10% | 0.05 µM·h | 90 nM | 59 mL/min/kg | 0.3 h |  |  |  |  |  |  | [O-][n+]1ccc2c(-c3ccc(F)cc3F)cc(NC3CCNCC3)nc2c1-c1c(F)cccc1F
3 | 1.7 L/kg | 7.4 h |  |  | 5300 nM |  | 3.5 h | 27 µg/mL (≈ 77.5 µM) | 38% | 29.5 µM·h | 41 µg/mL (≈ 118 µM) | < 5% | 9% | Cc1ccccc1-c1c2nccc(-c3ccc(F)cc3F)c2cc[n+]1[O-]
